Published values of several laboratories.
Lines come from different studies, so protocols differ.
Target: Wee1-like protein kinase (WEE1, Homo sapiens, UniProt P30291)

Cc1cc(NC(=O)c2cccc3cc(-c4cccc5[nH]nc(N)c45)ccc23)ccc1F  activity vs control (enzyme activity; inhibitor; 0.1 µM): 97%
Cc1ccc(NC(=O)c2ccc(CN3CCN(C)CC3)cc2)cc1Nc1nc(-c2cccnc2)cs1  remaining signal (cell-free assay; 0.5 µM): 97%
CC(C)(O)[C@H]1CC[C@H](Nc2ccc3ncc(-c4cccc(C(F)(F)F)c4)n3n2)CC1  remaining activity (enzyme activity; inhibitor; 1 µM): 87.3%
C[C@H](NC(=O)c1cnc2n1[C@](C)(Cc1ccc(C#N)cc1)C(=O)N2c1cc(Cl)c(F)c(Cl)c1)C(=O)NC1(c2ccccn2)CC1  remaining binding (cell-free assay; competition with immobilised ligand; 1 µM): 100%
COc1cc2c(Nc3ccc(Br)cc3F)ncnc2cc1OCC1CCN(C)CC1  remaining signal (cell-free assay; 0.5 µM): 95.1%
CCOCCn1cc(C(=O)Nc2ccc(-n3nc(-c4cccnc4)cc3C(F)(F)F)cn2)ccc1=O  remaining binding (cell-free assay; competition with immobilised ligand; 1 µM): 100%
Cc1cnc(NC2CCOCC2)nc1-n1cnc(C(=O)NC(CN)c2cc(F)cc(Cl)c2)c1 (stereo not shown)  remaining activity (enzyme activity; inhibitor; radiometric; 1 µM): 101%
O=C(Nc1cnn(-c2csc(C(=O)NC3COC3)c2)c1)Nc1c(F)cccc1Cl  remaining activity (enzyme activity; inhibitor; 5 µM): 85.2%
O=C1Nc2ccc(Cl)cc2C1=Cc1cc(Cl)c(O)c(Cl)c1  remaining signal (cell-free assay; 0.5 µM): 79.1%
CC(C)(C)c1nc(-c2cccc(NS(=O)(=O)c3c(F)cccc3F)c2F)c(-c2ccnc(N)n2)s1  remaining activity (enzyme activity; inhibitor; radiometric; 1 µM): 91%
CC(=O)N1CCC(c2ccc(C(=O)NC3=NCCN3)cc2C(F)(F)F)CC1  remaining binding (cell-free assay; competition with immobilised ligand; 1 µM): 100%
N#CCCc1ccc2c(c1)-c1[nH]c3ccc([N+](=O)[O-])cc3c1CC(=O)N2  remaining signal (cell-free assay; 0.5 µM): 100%
CC1=C(C#N)[C@@H](c2ccc3[nH]nc(C)c3c2)C(C#N)=C(c2ccc(Cl)cc2)N1  remaining binding (cell-free assay; competition with immobilised ligand; 1 µM): 100%
Cc1ccc(C(=O)NCc2ccsc2)cc1C#Cc1cn(C(C)C)c2ncnc(N)c12  activity vs control (enzyme activity; inhibitor; 1 µM): 103%
O=c1nc(-c2ccccn2)sc2ccccc12  remaining binding (binding; competition with immobilised ligand; 1 µM): 100%
CN(c1nccc(-c2cnn3ncccc23)n1)C1CC1  remaining binding (binding; 1 µM): 100%
